Drawing on ChEMBL document CHEMBL5143667, “Identification of Aloe-derived natural products as prospective lead scaffolds for SARS-CoV-2 main protease (Mpro) inhibitors” (Bioorg Med Chem Lett, 2022), this text covers inhibition and IC50 for 27 molecules.

What is called inhibition is the drop in the measured response relative to a control, in per cent. Usually IC50 stands for the midpoint of a concentration-inhibition curve.

Square brackets hold non-standard residues; d marks the D form. Peptide text beside a SMILES is read from it. * marks the point of attachment. Nle = CCCC[C@H](N)C(=O)O; Cbz = O=C(OCc1ccccc1)*

Experiment [1] has as its target Replicase polyprotein 1ab (Severe acute respiratory syndrome coronavirus 2) (UniProt P0DTD1). Put plainly: Inhibition of SARS-CoV-2 main protease expressed in Escherichia coli using DABCYL-KTSAVLQ1SGFRKM-E(EDANS)-NH2 peptide as substrate at 100 uM incubated for 30 mins by FRET based assay relative to control. The procedure, abridged: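 Started by adding substrate–inhibitor mix to enzyme. Ex 360/Em 460 nm every 2.5 min for 1 h. Initial velocity from first 20 min, substrate background subtracted, % inhibition vs DMSO control. Triplicate, mean ± SD.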

Experiment [2] deals with Replicase polyprotein 1ab (Severe acute respiratory syndrome coronavirus 2, UniProt P0DTD1). Put plainly: Inhibition of SARS-CoV-2 main protease expressed in Escherichia coli using DABCYL-KTSAVLQ1SGFRKM-E(EDANS)-NH2 peptide as substrate incubated for 30 mins by FRET based assay. The procedure, abridged:
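Same FRET set-up with varied inhibitor concentrations: 50 nM Mpro, 10 μM substrate, Tris-HCl/NaCl/EDTA/DTT buffer, pH 7.3, room temperature, read every 2.5 min for 1 h. Initial slopes from first 20 min, % inhibition vs DMSO. IC50 by nonlinear regression, three-parameter dose–response inhibition model. Triplicates, mean ± SD.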

Regarding `Nc1ccccc1NC(=O)c1ccc(CNc2nccc(-c3cccnc3)n2)cc1`, the inhibition in experiment [1] turned out to be 66.7%.

Turning to `CCCC[C@@H](C=O)NC(=O)[C@H](CC(C)C)NC(=O)[C@H](CC(C)C)NC(C)=O` (Ac-Leu-Leu-[Nle]-aldehyde), the inhibition in experiment [1] stood at 95.2%.

In experiment [1], `Cc1coc2c1C(=O)C(=O)c1c-2ccc2c1CCCC2(C)C` showed an inhibition of 53.9%.

Consider `COc1cc(C)c2c(=O)cc(CC(C)=O)oc2c1[C@@H]1O[C@H](CO)[C@@H](O)[C@H](O)[C@H]1OC(=O)/C=C/c1ccc(O)cc1`, for which, in experiment [1], the inhibition is 60.5%.

Molecule `CCCC(NC(=O)C(CC(C)C)NC(=O)OCc1ccccc1)C(=O)C(=O)NCc1ccccn1` (stereo unspecified) had an inhibition in experiment [1] of 98.3%.

`CCC[C@H](NC(=O)[C@@H]1[C@H]2CCC[C@H]2CN1C(=O)[C@@H](NC(=O)[C@@H](NC(=O)c1cnccn1)C1CCCCC1)C(C)(C)C)C(=O)C(=O)NC1CC1`: the inhibition in experiment [1] worked out at 88.8%.

Regarding `CSCC[C@@H](C=O)NC(=O)[C@H](CC(C)C)NC(=O)[C@H](CC(C)C)NC(C)=O` (Ac-Leu-Leu-Met-aldehyde), the inhibition in experiment [1] worked out at 99.8%.

Take `Cn1cc(/C=C/C(=O)c2cccc(F)c2)cc1/C=C/C(=O)NO`: in experiment [1], the inhibition worked out at 51.4%.

In experiment [1], `Cc1c(O)cccc1C(=O)N[C@@H](CSc1ccccc1)[C@H](O)CN1C[C@H]2CCCC[C@H]2C[C@H]1C(=O)NC(C)(C)C` displayed an inhibition of 56.1%.

As for `Cc1cc(C(=O)CN2CCCC2)c(C)n1-c1ccc(F)cc1`, the inhibition in experiment [1] was found to be 54.8%.

Molecule `CC1=C(O)C(=O)C=C2C1=CC=C1[C@@]2(C)CC[C@@]2(C)[C@@H]3C[C@](C)(C(=O)O)CC[C@]3(C)CC[C@]12C` had an inhibition in experiment [1] of 57.7%.

Take `CC(NC(=O)Cc1cc(F)cc(F)c1)C(=O)NC1C(=O)N(C)c2ccccc2-c2ccccc21` (stereo unspecified): in experiment [1], the inhibition was found to be 53.8%.

With `O=C(O)/C(S)=C/c1c[nH]c2ccc(F)cc12`, the inhibition in experiment [1] was found to be 71.5%.

`CC(NC(=O)[C@H](Cc1ccccc1)NC(=O)OCc1ccccc1)C(=O)CF` (stereo partly specified) came in with an inhibition in experiment [1] of 90.1%.

For `CC(C)C[C@@H](C=O)NC(=O)[C@H](CC(C)C)NC(=O)[C@H](CC(C)C)NC(=O)OCc1ccccc1` (Cbz-Leu-Leu-Leu-aldehyde), the inhibition in experiment [1] is 99%.

Take `CC(=O)O/N=C1\C(=O)N(Cc2cc(Cl)ccc2Cl)c2ccc(Cl)cc21`: the inhibition in experiment [1] stood at 61.4%.

As for `CCCC[C@@H](C=O)NC(=O)[C@H](CC(C)C)NC(=O)OCc1ccccc1`, in experiment [1], the inhibition is 97.2%.

In experiment [1], `CC(=O)Cc1cc(=O)c2c(C)cc(O)c([C@@H]3O[C@H](CO)[C@@H](O)[C@H](O)[C@H]3O)c2o1` registered an inhibition of 80.1%. In addition, the IC50 in experiment [2] came out at 38.9 µM.

In experiment [1], `CC(C)(C)NC(=O)N[C@H](C(=O)N1C[C@H]2[C@@H]([C@H]1C(=O)NC(CC1CCC1)C(=O)C(N)=O)C2(C)C)C(C)(C)C` (stereo partly specified) displayed an inhibition of 97.4%.

As for `CC(C)C[C@H](NC(=O)[C@H](Cc1ccccc1)C[C@@H](O)[C@H](Cc1ccccc1)NC(=O)OC(C)(C)C)C(=O)N[C@@H](Cc1ccccc1)C(N)=O`, the inhibition in experiment [1] was found to be 65%.

Molecule `COc1cc(C)c2c(=O)cc(C[C@@H](C)O)oc2c1[C@@H]1O[C@H](CO)[C@@H](O)[C@H](O)[C@H]1OC(=O)/C=C/c1ccc(O)cc1` registered an inhibition in experiment [1] of 72.6%. In experiment [2], this molecule showed an IC50 of 125 µM.

In the case of `CCOC(=O)C[C@H](NC(=O)[C@@H](NC(=O)[C@H](CCC(=O)OC)NC(=O)[C@H](CC(=O)OCC)NC(=O)OCc1ccccc1)C(C)C)C(=O)CF`, in experiment [1], the inhibition turned out to be 100%.

In experiment [1], `C=C[C@H]1C[C@]1(NC(=O)[C@@H]1C[C@@H](Oc2ncc(OC)c3ccc(Cl)cc23)CN1C(=O)[C@@H](NC(=O)OC(C)(C)C)C(C)(C)C)C(=O)NS(=O)(=O)C1CC1` had an inhibition of 49.4%.

As for `CCCCCCCCCCCCCCCc1cccc(O)c1C(=O)O` [ANACARDIC ACID], the inhibition in experiment [1] was determined as 96.1%. The 50% inhibitory concentration (IC50) in experiment [2] turned out to be 6.8 µM.

For `CC(=O)N[C@@H](CC(C)C)C(=O)N[C@@H](CC(C)C)C(=O)N[C@H](C=O)CCCNC(=N)N`, the inhibition in experiment [1] was determined as 59%.

The molecule `O=C1CC(=O)c2c(Cl)c(Cl)c(Cl)c(Cl)c21` yielded an inhibition in experiment [1] of 94.2%. In addition, half-maximal inhibition in experiment [2] (IC50) was put at 138 µM.

In the case of `CC(C)(C)C1NC(=O)O[C@@H]2CCC[C@H]2OC/C=C/C(F)(F)c2nc3ccccc3nc2O[C@@H]2C[C@@H](C(=O)N[C@]3(C(=O)NS(=O)(=O)C4(C)CC4)C[C@H]3C(F)F)N(C2)C1=O` (stereo partly specified), the inhibition in experiment [1] is 51.7%.
